Experiments:
[1] = Ratio of drug level in tumor to uterus in athymic NCr mouse xenografted with human OVCAR-3 cells at 180 uCi, ip administered 9 days after tumor implantation as six fractionated doses every 4 days measured after 72 hrs by gamma counting; format: ADME, organism-based; details: in vivo
[2] = tested on: OVCAR-3; assay: Stability in human OVCAR-3 cells expressing androgen receptor assessed as half life at 0.1 uCi/mL by silica gel instant thin layer chromatography; format: ADME, cell-based
In short: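 Breakdown was followed with proliferating NIH:OVCAR-3 cells grown in complete RPMI-1640 medium. The distribution of radioactive products released into the culture medium (parent compound, 125IUdR and its 3′-succinate) was measured over time. Half-life was estimated from the time course.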

[3] = Stability in rabbit serum assessed as half life at 10 to 20 uCi/mL by reversed phase HPLC analysis; format: ADME, cell-free, Oryctolagus cuniculus
In short: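 The compound was incubated with rabbit or human serum at ambient temperature, and aliquots were taken at 1, 5 and 24 h. Aliquots were run on size-exclusion HPLC (TSK3000; 0.1 M potassium phosphate/0.1 M Na2SO4, pH 6.8, then an acetonitrile gradient). Extracts were run on C18 reversed-phase HPLC (water/acetonitrile with 0.07% TFA). Half-lives came from a monoexponential fit.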

[4] = tested on: OVCAR-3; assay: Antitumor activity against human OVCAR-3 cells xenografted in athymic NCr mouse assessed as number of nonadherent cancer cells in peritoneum at 180 uCi, ip administered 9 days after tumor implantation as six fractionated doses every 4 days measured after 2 weeks of last dose by gamma counting; format: functional
In short: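 OVCAR-3 ip xenografts in athymic mice; six fractionated ip doses every 4 days, total 180 μCi/mouse, with PBS or vehicle ip controls. Nonadherent tumor cells recovered by peritoneal lavage at necropsy, counted and pellet-weighed.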

[5] = Biodistribution in peritoneum of athymic NCr mouse xenografted with human OVCAR-3 cells at 1.12 uCi, ip after 1.5 hrs by gamma counting; format: ADME, organism-based; details: in vivo
[6] = tested on: LNCaP; assay: Cellular uptake in proliferating human LNCAP cells expressing androgen receptor after 24 hrs by gamma counting; format: ADME, cell-based
In short: (§1)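 Proliferating LNCaP monolayers exposed 24 h to a range of radioligand concentrations; whole-cell uptake measured.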

[7] = Stability in human OVCAR-3 cells expressing androgen receptor assessed as compound degradation at 0.1 uCi/mL up to 4 hrs by silica gel instant thin layer chromatography; format: ADME, cell-based; details: read-out: Activity
[8] = Ratio of drug level in tumor to liver in athymic NCr mouse xenografted with human OVCAR-3 cells at 180 uCi, ip administered 9 days after tumor implantation as six fractionated doses every 4 days measured after 1.5 hrs by gamma counting; format: ADME, organism-based; details: in vivo
[9] = tested on: Mus musculus; assay: Toxicity in ip dosed athymic NCr mouse assessed as change in body weight measured after 21 days; format: organism-based; details: in vivo, 504 h
[10] = target: T1, Sex hormone-binding globulin (Oryctolagus cuniculus, UniProt P15196); assay: Binding affinity to rabbit sex hormone binding globulin at 10 to 20 uCi/mL after 60 mins by reversed phase HPLC analysis; format: ADME; details: 1 h
T1 sequence (P15196 whole entry): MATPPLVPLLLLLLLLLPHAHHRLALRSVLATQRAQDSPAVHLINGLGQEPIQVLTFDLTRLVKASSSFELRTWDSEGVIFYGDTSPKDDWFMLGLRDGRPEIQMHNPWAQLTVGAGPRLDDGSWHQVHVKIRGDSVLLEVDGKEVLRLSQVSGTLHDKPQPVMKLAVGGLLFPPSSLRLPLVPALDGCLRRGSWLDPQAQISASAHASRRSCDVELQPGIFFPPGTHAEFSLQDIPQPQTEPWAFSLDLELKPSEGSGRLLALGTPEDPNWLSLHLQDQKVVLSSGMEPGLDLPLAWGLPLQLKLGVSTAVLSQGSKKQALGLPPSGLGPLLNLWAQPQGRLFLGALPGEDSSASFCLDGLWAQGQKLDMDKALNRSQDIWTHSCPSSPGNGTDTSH

[11] = tested on: OVCAR-3; assay: Cytotoxicity against human OVCAR-3 cells expressing androgen receptor at 5 uCi/mL after 24 hrs; format: functional
[12] = Ratio of drug level in tumor to spleen in athymic NCr mouse xenografted with human OVCAR-3 cells at 180 uCi, ip administered 9 days after tumor implantation as six fractionated doses every 4 days measured after 72 hrs by gamma counting; format: ADME, organism-based; details: in vivo
[13] = tested on: LNCaP; assay: Cellular uptake in proliferating human LNCAP cells expressing androgen receptor assessed as [125I]UdR retention per cell at 1 to 4 uCi/mL after 24 hrs by gamma counting; format: ADME, cell-based; in short: as §1
[14] = Ratio of drug level in tumor to blood in athymic NCr mouse xenografted with human OVCAR-3 cells at 180 uCi, ip administered 9 days after tumor implantation as six fractionated doses every 4 days measured after 24 hrs by gamma counting; format: ADME, organism-based; details: tumour
[15] = Ratio of drug level in tumor to kidney in athymic NCr mouse xenografted with human OVCAR-3 cells at 180 uCi, ip administered 9 days after tumor implantation as six fractionated doses every 4 days measured after 24 hrs by gamma counting; format: ADME, organism-based; details: in vivo
[16] = tested on: OVCAR-3; assay: Cellular uptake in human OVCAR-3 cells expressing androgen receptor after 24 hrs; format: ADME, cell-based; details: ovcar-3, 24 h
In short: (§2)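 NIH:OVCAR-3 cells in complete RPMI-1640 exposed to the radioligand for 24 h (concentration series) or at 1.75 μCi/mL for set times; medium then replaced and cells cultured further 24–48 h; whole-cell and DNA uptake in cpm/cell.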

[17] = Biodistribution in large intestine of athymic NCr mouse xenografted with human OVCAR-3 cells assessed per gram of tissue at an average 39.5 uCi/dose, ip administered 9 days after tumor implantation as six fractionated doses every 4 days measured after 2 weeks of last dose by gamma counting; format: ADME, organism-based; details: in vivo, 336 h
In short: (§3)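 OVCAR-3-bearing and healthy athymic mice given fractionated ip doses on the six-dose every-4-days schedule; tissues, tumor and lavaged cells γ-counted at necropsy, %ID/g; DNA-bound 125I in cells measured as cpm/cell.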

[18] = Biodistribution in tumor of athymic NCr mouse xenografted with human OVCAR-3 cells assessed per gram of tissue at an average 39.5 uCi/dose, ip administered 9 days after tumor implantation as six fractionated doses every 4 days measured after 2 weeks of last dose by gamma counting; format: ADME, organism-based, Neoplasm; details: in vivo, 336 h; in short: as §3
[19] = tested on: Liver; assay: Biodistribution in liver of athymic NCr mouse xenografted with human OVCAR-3 cells assessed per gram of tissue at an average 39.5 uCi/dose, ip administered 9 days after tumor implantation as six fractionated doses every 4 days measured after 2 weeks of last dose by gamma counting; format: ADME, organism-based; details: in vivo, 336 h; in short: as §3
[20] = tested on: OVCAR-3; assay: Cellular uptake in human OVCAR-3 cells expressing androgen receptor at 1.75 uCi/mL; format: ADME, cell-based; details: TDE = time-dependent effect; in short: as §2
[21] = tested on: LNCaP; assay: Cytotoxicity against human LNCAP cells expressing androgen receptor assessed as drug level required to reduce viable cell count to 37% after 48 hrs; format: functional
In short: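 LNCaP human prostate cancer cells were grown for 48 h with the 125I-labelled compound in the medium, and cell survival was then determined. D37 was expressed as the extracellular concentration in μCi/mL.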

[22] = tested on: Stomach; assay: Biodistribution in stomach of athymic NCr mouse xenografted with human OVCAR-3 cells assessed per gram of tissue at an average 39.5 uCi/dose, ip administered 9 days after tumor implantation as six fractionated doses every 4 days measured after 2 weeks of last dose by gamma counting; format: ADME, organism-based; details: in vivo, 336 h; in short: as §3

C[C@]12CCC(=O)C[C@@H]1CC[C@@H]1[C@@H]2CC[C@]2(C)[C@@H](OC(=O)CCC(=O)O[C@H]3C[C@H](n4cc([125I])c(=O)[nH]c4=O)O[C@@H]3CO)CC[C@@H]12
Ratio [1]: 7.4 | t1/2 [2]: 3.2 h | t1/2 [3]: 5.7 h | Activity [4]: 1250000000 | Drug uptake [5]: 29% | Drug uptake [6]: Dose-dependent effect | metabolised at 4 h, 0.1 uCi/mL [7]: 60% | Ratio [8]: 1.4 | Activity [9]: Non-toxic | Activity [10]: Active | Activity [11]: 20% | Ratio [12]: 11.9 | Bmax [13]: 1.4 ×10⁻⁶ pmol | Ratio [14]: 64.7 | Ratio [15]: 79.1

C[C@]12CCC(=O)C[C@@H]1CC[C@@H]1[C@@H]2CC[C@]2(C)[C@@H](OC(=O)CCC(=O)O[C@H]3C[C@H](n4cc([125I])c(=O)[nH]c4=O)O[C@@H]3COP(=O)(O)O)CC[C@@H]12
Drug uptake [16]: Dose-dependent effect | Drug uptake [17]: 0.008 %ID | Drug uptake [18]: 2.892 %ID | Drug uptake [19]: 0.017 %ID | Drug uptake [20]: tde | Activity [21]: 1.7 uCi/ml | Drug uptake [22]: 0.009 %ID
